In the library only some 3.7% were active in any assay of this set; here they are far more common.
EBI2 antag – EBI2 (human) antagonism; P32249; 0.81% of 360,000 active; inhibition, % at 5 µM; AID 651636; EBI2 beta-arrestin recruitment, luminescence, 7a,25-OHC stimulated; in the data active = inhibition above about 38%;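 also: enzyme fragment complementation signal reports receptor beta-arrestin coupling in cells; 0% = agonist plus DMSO wells and 100% = wells without agonist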
Target sequence (P32249 whole entry, looked up, the tested form may be a part): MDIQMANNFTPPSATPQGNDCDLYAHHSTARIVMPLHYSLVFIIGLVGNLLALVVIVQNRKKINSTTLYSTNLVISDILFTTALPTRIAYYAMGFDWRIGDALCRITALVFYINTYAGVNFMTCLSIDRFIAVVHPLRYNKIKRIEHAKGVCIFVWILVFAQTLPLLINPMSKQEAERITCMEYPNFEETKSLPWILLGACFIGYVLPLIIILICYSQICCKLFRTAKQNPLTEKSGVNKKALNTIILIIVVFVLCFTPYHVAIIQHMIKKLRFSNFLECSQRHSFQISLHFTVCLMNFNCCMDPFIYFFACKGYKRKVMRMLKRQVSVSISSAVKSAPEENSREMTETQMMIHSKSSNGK
Myeloid diff MLP – compounds promoting myeloid differentiation; ER-HoxA9 myeloid progenitors, lysozyme-GFP differentiation, flow cytometry; calls only at 10 µM; 1% of 360,000 active; AID 624256;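 active = normalized GFP-positive differentiation at or above the plate's own cutoff, the solvent-only control mean plus 3 SD; inconclusive = no clear call, values can overlap the other calls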;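 also: cells exposed to compound for four days before flow analysis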
Granule exo inh – blocks lytic granule exocytosis; TALL-104 LAMP-1 surface exposure, flow cytometry; cells stimulated with thapsigargin and PMA; inhibition, % at 10 µM; 0.66% of 360,000 active;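 active = inhibition above about 55%, limit read from the data; inconclusive = no clear call, values can overlap the other calls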
MC4R ag barr – human MC4R agonism via beta-arrestin | P32245 | U2OS MC4R beta-arrestin complementation, luminescence; percent of melanotan II response, DMSO zero | activation, % at 8.9 µM | 0.98% of 360,000 active;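 active = activation above a per-plate cutoff, the mean activation of sample wells on that plate plus 3 SD, cut at about 8% in these data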
Target sequence (P32245 whole entry, looked up): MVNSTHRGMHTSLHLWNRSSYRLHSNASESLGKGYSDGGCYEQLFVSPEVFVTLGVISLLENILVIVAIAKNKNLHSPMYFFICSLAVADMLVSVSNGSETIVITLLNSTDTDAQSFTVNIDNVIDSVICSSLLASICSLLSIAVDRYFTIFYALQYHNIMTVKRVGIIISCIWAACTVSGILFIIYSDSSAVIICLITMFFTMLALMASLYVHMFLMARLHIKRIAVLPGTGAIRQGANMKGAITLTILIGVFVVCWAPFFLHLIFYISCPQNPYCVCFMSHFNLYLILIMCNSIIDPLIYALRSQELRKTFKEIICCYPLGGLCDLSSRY
MC4R antag cAMP – blocks human MC4R cAMP signaling; 0.48% of 360,000 active; inhibition, % at 6.5 µM; MC4R-expressing cells, MTII-stimulated cAMP, LANCE TR-FRET; AID 540295;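 active = inhibition above its plate's cutoff, the mean of tested wells on that plate plus 3 SD, cut at about 29% in these data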;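 also: 0% = Melanotan II alone and 100% = Melanotan II plus saturating MCL0020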
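Assay system: human MC4R-expressing U2OS cells; reagent: Melanotan II stimulation of cells; dosing: 6.5 µM single dose; timing: compound 30 min, challenge 1 h, detection 1 h; signal: TR-FRET cAMP assay; replicates: one well per compound, no replicates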
An asterisk follows results filed as active; i = inactive; ? = inconclusive; · = no result given; + = active, no number; ! = a repeat was not active.

SMILES | EBI2 antag | Myeloid diff MLP | Granule exo inh | MC4R ag barr | MC4R antag cAMP
Cc1ccc(Nc2cc(C)nn2-c2nc(C)cc(=O)[nH]2)cc1 | 90.0* | ? | 2.3 | -3.4 | 13.3
O=C(O)CCCCCN1C(=O)/C(=C\c2ccc(-c3ccc(Cl)cc3)o2)SC1=S | 0.9 | + | 87.3* | -3.3 | 4.3
O=C(Nc1cnn(Cc2ccc(F)cc2)c1)c1cc2nc(-c3ccco3)cc(C(F)(F)F)n2n1 | 7.6 | i | 5.7 | 9.2* | 4.2
N#Cc1ccccc1OCC(=O)OCC(=O)Nc1ccc2c(c1)OCO2 | 4.6 | i | 4.9 | -2.5 | 2.7
CCOc1ccc(NC(=O)CN2CCN(CC(=O)Nc3cccc(F)c3)CC2)cc1 | -0.2 | i | 0.7 | -0.8 | 15.8
CCCNS(=O)(=O)c1cccc(C(=O)OCc2cc(=O)oc3cc(OC)ccc23)c1 | -1.4 | ? | 70.1* | -0.3 | -15.9
CCN(CC(=O)Nc1ccc(NC(C)=O)cc1)C(=O)c1ccc(=O)n(C)n1 | -11.8 | i | -2.1 | -0.6 | 6.2
CCOC(=O)C1=C(C)N=c2s/c(=C\c3ccc(OC(C)=O)cc3)c(=O)n2C1/C=C/c1ccccc1 (stereo not drawn) | -3.3 | + | -3.4 | -1.7 | 27.3
COc1cc(NC(=O)CN2CCC(Cc3ccccc3)CC2)c(C)cc1[N+](=O)[O-] | 10.1 | i | 1.8 | 9.5* | 3.2
Cc1c(CCCl)c(Cl)n2c(nc3ccccc32)c1C#N | 66.8* | ? | 25.4 | -0.9 | -11.5
CC(=O)Nc1cccc(NC(=O)CSc2ncc(C(=O)Nc3ccc(F)cc3)c(=O)n2C)c1 | 12.9 | i | -5.2 | 1.3 | 24.6
Cc1cc(OC(C)C(=O)NCc2ccccn2)c2c(C)cc(=O)oc2c1 (stereo not drawn) | -0.5 | i | 0.9 | 1.3 | 13.1
CCOC(=O)C1Nc2c(F)cc(C)cc2C2c3ccccc3CC12 (stereo not drawn) | -9.2 | i | 4.7 | 2.0 | -2.2
O=C(N/N=C/c1ccc(O)c(O)c1)c1cccc(S(=O)(=O)N2CCCCC2)c1 | -0.4 | i | -1.8 | -2.0 | 6.1
CS(=O)(=O)c1nc(S(=O)(=O)c2ccc(Cl)cc2)c(NCCCn2ccnc2)s1 | 4.9 | i | 1.4 | 0.6 | -5.5
NS(=O)(=O)c1ccc(CCNC(=O)c2ccc(NS(=O)(=O)c3ccc4[nH]c(=O)[nH]c4c3)cc2)cc1 | -9.5 | · | -8.8 | -1.9 | -0.6
CCN(CC)c1ccc(NC(=O)CSc2nc(C3CC3)nc3ccccc23)cc1C | -7.1 | i | -7.1 | 8.9* | -16.1
COc1ccc(Cn2c(=O)[nH]c3cc(C(=O)N4CCN(Cc5ccccc5)CC4)ccc3c2=O)cc1 | 2.6 | i | 3.4 | -1.3 | 5.8
CCOC(=O)c1c(C)[nH]c(C(=O)/C(C#N)=C/c2ccc(OC(F)F)c(OC)c2)c1C | 8.0 | + | 2.1 | -2.3 | -2.8
COc1ccc(OC)c(NC(=O)C2CCN(c3cc(-c4ccccc4)nc4ncnn34)CC2)c1 | 2.8 | i | -0.1 | -0.7 | 5.1
Nc1ncnc(N)c1NC(=O)c1ccc(OCc2ccccc2)cc1 | 6.5 | i | 13.7 | -2.5 | 2.4
CC(=O)N1CCOC12CCN(Cc1ccccc1)CC2 | -4.5 | i | -2.5 | -1.6 | 5.5
C(=C\c1ccccc1)/CN1CCN(C(c2nnnn2C2CCCC2)C2CC2)CC1 (stereo not drawn) | 25.2 | i | 2.3 | · | ·
Cc1ccc(Cc2c(-c3ccco3)nc3c(C)cc(Br)cn23)cc1 | 29.0 | + | 35.5 | · | ·
CN1Cc2c(N3CCOCC3)nc3sc(C#N)c(N)c3c2CC1(C)C | 2.2 | i | 1.3 | -0.7 | -2.8
SMILES | EBI2 antag | Myeloid diff MLP | Granule exo inh | MC4R ag barr | MC4R antag cAMP
CC(NC(=O)c1ccc([N+](=O)[O-])o1)C12CC3CC(CC(C3)C1)C2 (stereo not drawn) | -3.4 | + | -1.3 | -0.4 | 2.8
O=C(N/N=C/c1cc([N+](=O)[O-])ccc1O)c1ccc2c(c1)OCCO2 | 76.2* | i | -7.5 | 0.7 | -5.0
S=C(Nc1ccc2nsnc2c1)N1CCCCCC1 | -1.0 | i | 76.6* | 1.6 | -0.1
CCCN1CCN(S(=O)(=O)c2ccc3c(c2)CCC(=O)N3)CC1 | -15.6 | i | 3.4 | -2.1 | 1.2
COc1ccc(C(C)(O)c2nc(-c3cccc(O)c3)cs2)cc1 (stereo not drawn) | 3.0 | i | -1.1 | -0.7 | 3.3
Cc1c(Cl)cccc1NC(=O)CN1CCC(C(O)(c2ccccc2)c2ccccc2)CC1 | 38.5* | i | 8.8 | -1.1 | 5.2
O=C(Nc1cccc(S(=O)(=O)N2CCCCC2)c1)C1COc2ccccc2O1 (stereo not drawn) | -1.4 | i | 5.4 | 0.7 | 7.2
O=C(Nc1ccc(Br)c(C(F)(F)F)c1)c1ccc(C(F)(F)F)cc1 | -8.2 | i | 52.2 | 8.5* | 17.2
CCN(CC)CCNc1ccc(CO)c2oc3ccccc3c(=O)c12 | -4.6 | + | -2.6 | -0.7 | 0.2
CCc1nc2ccc(C(=O)NCC3CCCCC3)cn2c1N(C)Cc1ccc(OC)cc1 | 19.5 | i | 23.3 | 0.3 | -0.4
Nc1nc(-c2ccccc2)c(C(=O)Nc2ccccc2)s1 | -3.6 | i | -2.0 | 0.0 | 0.1
C=C1C[C@]23C[C@@]1(O)CC[C@H]2[C@@]12C=C[C@H](O)[C@@](C)(C(=O)O1)[C@H]2[C@@H]3C(=O)O | -9.3 | +! | 0.5 | -0.8 | 7.2
O=C(c1cccs1)N1C[C@H](n2cc(-c3ccc(F)cc3)nn2)[C@@H](O)C[C@@H]1c1ccc(Cl)cc1 | 8.5 | i | -5.5 | 0.3 | 3.4
COc1ccc2c(-c3ccc(OCCN4CCCCC4)cc3)c(-c3ccccc3OC)sc2c1 | -12.6 | i | 66.1* | 1.8 | 7.3
CCOc1ccc2nc(NC(=S)N(C)C)sc2c1 | 12.3 | + | -4.6 | -1.4 | 14.5
O=C(Cn1ncc2c([nH]c3ccccc32)c1=O)Nc1ccc(CN2CCCCC2)cc1 | -9.1 | + | -9.1 | -1.5 | -7.3
CCCCOc1ccc(-c2cc(C(F)(F)F)c(C#N)c(SCC(=O)O)n2)cc1 | 6.2 | + | 0.5 | 0.3 | 17.6
CCOc1ccc(CCNC(=O)c2cc(C)nn2-c2ccccc2)cc1 | 2.4 | i | 4.7 | 1.5 | 10.6
COc1ccc(C2CC(c3ccc(Cl)cc3)=NN2c2ccc(S(N)(=O)=O)cc2)cc1 (stereo not drawn) | 0.5 | i | 8.5 | 4.7 | 19.7
CC(=O)Nc1ccc(C(=O)OCc2ccc(Br)cc2)cc1 | 35.2 | i | 10.3 | 0.6 | -0.5
O=C(CCl)N1c2ccccc2CCc2ccccc21 | -9.2 | + | 5.2 | 5.3 | 10.2
COc1cc(C2/C(=C(\O)c3ccc4c(c3)CC(C)O4)C(=O)C(=O)N2CCN2CCOCC2)cc(OC)c1OC (stereo not drawn) | 8.6 | i | 6.6 | -0.4 | 0.3
CCN(CC)CCOC(=O)c1ccc(NC(=O)c2cn(-c3ccccc3)nc2-c2cccs2)cc1 | 15.7 | · | 90.2* | 1.2 | -0.3
Cc1ccc(NC(=O)Cn2c(O)c(N=NS(=O)(=O)c3ccc(C)cc3)c3ccccc32)cc1 | 2.1 | i | 56.3* | -1.0 | 21.8
COc1cc(CNc2ncnc3c2[nH]c2ccc(C)cc23)cc(OC)c1 | 23.6 | i | 56.2* | -1.9 | 6.9
O=C(CCC1CCCCC1)Nc1ccccc1O | -8.0 | i | 4.2 | -0.7 | -1.9

Source: PubChem BioAssay
